From ChEMBL document CHEMBL4043302, “Lead Diversification at the Nanomole Scale Using Liver Microsomes and Quantitative Nuclear Magnetic Resonance Spectroscopy: Application to Phosphodiesterase 2 Inhibitors” (J Med Chem, 2018)

Tests used:
[1] = Metabolic stability in human hepatocytes at 1 uM after 0.5 to 4 hrs by HPLC-HRMS method; format: ADME, cell-based, Hepatocyte
Method in brief: (§1)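 Compound at 1 µM was dried from d6-DMSO and redissolved in Williams E medium. Pooled human hepatocytes were added at 680000 cells/mL. Samples were quenched in water/CH3CN (2:1) with 2% formic acid and clozapine as internal standard, then analysed by HPLC-HRMS in positive-ion full scan. k came from the slope of ln peak-area ratio versus time; CLint = k / cell concentration. Non-specific binding was not measured.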

[2] = (§2) Apparent permeability across RRCK cells after 1.5 hrs; format: ADME, cell-based, Canis lupus familiaris, MDCKII-LE; conditions: dog, MDCK
[3] = Drug level in hamster liver microsomes treated with 7-(1,3-Dimethyl-5-(4-(trifluoromethyl)phenyl)-1H-pyrazol-4-yl)-5-(methoxymethyl)-2-methylimidazol[5,1-f ][1,2,4]triazin-4-(3H)-one at 20 uM after 1 hr by UHPLC-UV-HRMS method; format: ADME, microsome; conditions: cricetinae
Method in brief: (§3)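 Preparative incubation: substrate 20 µM with liver microsomes (2 mg/mL) of the listed species in 0.1 M potassium phosphate, pH 7.5, with MgCl2 3.3 mM and NADPH 1.3 mM. Run at 37°C in a shaking water bath and stopped with an equal volume of CH3CN. Products were fractionated by HPLC and quantified by qNMR in d6-DMSO.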

[4] = Intrinsic clearance in human hepatocytes assessed per million cells at 1 uM after 0.5 to 4 hrs by HPLC-HRMS method; format: ADME, cell-based, Hepatocyte; conditions: for hepatocyte CLint at 1 µM: human hepatocytes, read-out: CLH; for CLint: hepatocytes, 1 µM; method in brief: as §1
[5] = system: Liver; test: Drug level in human liver microsomes treated with 2-(3,4-dimethoxybenzyl)-7-((2S,3R)-2-hydroxy-6-phenylhexan-3-yl)-5-methylimidazo[1,5-f][1,2,4]triazin-4(3H)-one at 20 uM after 1 hr by UHPLC-UV-HRMS method; format: ADME, microsome; method in brief: as §3
[6] = target: cGMP-dependent 3',5'-cyclic phosphodiesterase (Homo sapiens, UniProt O00408); test: Inhibition of human PDE2A1 using 3',5'-[3H]cGMP as substrate after 30 mins by scintillation proximity assay
cGMP-dependent 3',5'-cyclic phosphodiesterase, sequence (O00408 whole entry): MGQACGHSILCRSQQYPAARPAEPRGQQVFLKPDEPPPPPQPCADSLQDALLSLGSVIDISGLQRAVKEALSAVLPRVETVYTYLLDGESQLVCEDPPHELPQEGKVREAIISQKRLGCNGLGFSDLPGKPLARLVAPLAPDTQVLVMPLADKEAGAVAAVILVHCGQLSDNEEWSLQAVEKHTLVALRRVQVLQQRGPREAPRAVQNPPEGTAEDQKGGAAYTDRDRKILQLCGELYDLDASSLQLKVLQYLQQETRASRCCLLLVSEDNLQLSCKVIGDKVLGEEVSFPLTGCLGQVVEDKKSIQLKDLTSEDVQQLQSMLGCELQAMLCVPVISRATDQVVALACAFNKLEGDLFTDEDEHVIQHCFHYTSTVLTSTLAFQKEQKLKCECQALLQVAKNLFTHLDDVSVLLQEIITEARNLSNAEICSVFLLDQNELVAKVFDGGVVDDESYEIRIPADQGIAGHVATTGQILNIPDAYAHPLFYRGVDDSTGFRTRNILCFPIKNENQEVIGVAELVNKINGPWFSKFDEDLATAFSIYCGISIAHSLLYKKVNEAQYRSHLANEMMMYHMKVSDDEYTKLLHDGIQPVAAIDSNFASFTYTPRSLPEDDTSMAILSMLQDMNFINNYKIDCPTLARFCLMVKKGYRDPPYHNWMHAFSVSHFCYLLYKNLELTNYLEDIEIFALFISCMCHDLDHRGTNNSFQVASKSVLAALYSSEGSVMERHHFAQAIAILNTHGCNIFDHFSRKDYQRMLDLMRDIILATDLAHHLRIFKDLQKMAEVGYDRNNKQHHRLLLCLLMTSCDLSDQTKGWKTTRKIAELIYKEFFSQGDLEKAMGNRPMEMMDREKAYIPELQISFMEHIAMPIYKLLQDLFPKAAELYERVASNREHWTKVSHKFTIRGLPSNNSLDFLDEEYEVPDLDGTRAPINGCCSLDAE

[7] = Drug level in cynomolgus monkey liver microsomes treated with 7-(1,3-Dimethyl-5-(5-(trifluoromethyl)pyridine-2-yl)-1H-pyrazol-4-yl)-2,5-dimethylimidazo[5,1-f ][1,2,4]triazin-4(3H)-one at 20 uM after 1.2 hrs by UHPLC-UV-HRMS method; format: ADME, Macaca fascicularis, microsome; method in brief: as §3
[8] = Drug level in rabbit liver microsomes treated with 7-(1,3-Dimethyl-5-(3-methyl-4-(trifluoromethyl)phenyl)-1H-pyrazol-4-yl)-2,5-dimethylimidazo[5,1-f ][1,2,4]triazin-4(3H)-one at 20 uM after 1 hr by UHPLC-UV-HRMS method; format: ADME, Oryctolagus cuniculus, microsome
[9] = system: Liver; test: Drug level in mouse liver microsomes treated with 7-(5-(4-Chlorophenyl)-1,3-dimethyl-1H-pyrazol-4-yl)-2,5-dimethylimidazo[5,1-f ][1,2,4]triazin-4(3H)-one at 20 uM after 1.5 hrs by UHPLC-UV-HRMS method; format: ADME, microsome; method in brief: as §3
[10] = system: Liver; test: Drug level in dog liver microsomes treated with 2-(3,4-dimethoxybenzyl)-7-((2R,3R)-2-hydroxy-6-phenylhexan-3-yl)-5-methylimidazo[1,5-f][1,2,4]triazin-4(3H)-one at 20 uM after 1 hr by UHPLC-UV-HRMS method; format: ADME, Canis lupus familiaris, microsome; method in brief: as §3
[11] = Drug level in hamster liver microsomes treated with 7-(5-(4-Methoxyphenyl)-1,3-dimethyl-1H-pyrazol-4-yl)-2,5-dimethylimidazo[5,1-f ][1,2,4]triazin-4(3H)-one at 20 uM after 1.5 hrs by UHPLC-UV-HRMS method; format: ADME, microsome; conditions: cricetinae; method in brief: as §3
[12] = Drug level in cynomolgus monkey liver microsomes treated with 5-(Difluoromethyl)-7-(1,3-dimethyl-5-(4-(trifluoromethyl)phenyl)-1H-pyrazol-4-yl)-2-methylimidazo[5,1-f ][1,2,4]triazin-4(3H)-one at 20 uM after 1.5 hrs by UHPLC-UV-HRMS method; format: ADME, Macaca fascicularis, microsome; method in brief: as §3
[13] = system: MDCKII-LE; test: as §2; format: ADME, cell-based, Canis lupus familiaris; conditions: dog, mdckii-le, 1.5 h

| Stability [1] | Papp at 1.5 h [2] [×10⁻⁶ cm/s] | hepatocyte CLint at 1 µM [4] [µL/min/1e6 cells] | other results | SMILES |
| --- | --- | --- | --- | --- |
| Stable | 0.94 | – | Drug metabolism [3]: Metabolite_Detected | Cc1nn2c(-c3c(C)n[nH]c3-c3ccc(C(F)(F)F)cc3)nc(CO)c2c(=O)[nH]1 |
| – | 1.2 | 9.6 | Drug metabolism [5]: Metabolite_Detected | COc1ccc(Cc2nn3c([C@@H](CCC(O)c4ccccc4)[C@H](C)O)nc(C)c3c(=O)[nH]2)cc1O (some centres undefined) |
| Stable | 8.3 | – | IC50 [6]: 0.3 nM; Drug metabolism [3]: Metabolite_Detected | Cc1nn2c(-c3c(C)nn(C)c3-c3ccc(C(F)(F)F)cc3)nc(CO)c2c(=O)[nH]1 |
| – | – | 32 | Drug metabolism [5]: Metabolite_Detected | COc1ccc(Cc2nn3c([C@@H](CCC(=O)c4ccccc4)[C@H](C)O)nc(C)c3c(=O)[nH]2)cc1OC |
| – | 1.2 | 14.7 | Drug metabolism [7]: Metabolite_Detected | Cc1nn2c(-c3c(C=O)nn(C)c3-c3ccc(C(F)(F)F)cn3)nc(C)c2c(=O)[nH]1 |
| Stable | < 0.5 | – | Drug metabolism [8]: Metabolite_Detected | Cc1nn2c(-c3c(C)nn(C)c3-c3ccc(C(F)(F)F)c(CO)c3)nc(CO)c2c(=O)[nH]1 |
| – | 4.9 | 15 | Drug metabolism [9]: Metabolite_Detected | Cc1nn2c(-c3c(C)nn(C)c3-c3ccc(Cl)cc3)nc(CO)c2c(=O)[nH]1 |
| Stable | 0.54 | – | Drug metabolism [7]: Metabolite_Detected | Cc1nn2c(-c3c(CO)nn(C)c3-c3ccc(C(F)(F)F)cn3)nc(CO)c2c(=O)[nH]1 |
| – | 3 | 3.9 | Drug metabolism [8]: Metabolite_Detected | Cc1nn2c(-c3c(C)nn(C)c3-c3ccc(C(F)(F)F)c(CO)c3)nc(C)c2c(=O)[nH]1 |
| – | 1.2 | 13 | Drug metabolism [10]: Metabolite_Detected | COc1cc(Cc2nn3c([C@@H](CCC(O)c4ccccc4)[C@@H](C)O)nc(C)c3c(=O)[nH]2)ccc1O (some centres undefined) |
| Stable | 13 | – | Drug metabolism [8]: Metabolite_Detected | Cc1nn2c(-c3c(C)nn(C)c3-c3ccc(C(F)(F)F)c(C)c3)nc(CO)c2c(=O)[nH]1 |
| – | 0.56 | 2.4 | Drug metabolism [10]: Metabolite_Detected | COc1ccc(Cc2nn3c([C@@H](CC(O)C(O)c4ccccc4)[C@@H](C)O)nc(C)c3c(=O)[nH]2)cc1OC (some centres undefined) |
| – | – | 4.3 | Drug metabolism [5]: Metabolite_Detected | COc1ccc(Cc2nn3c([C@@H](C(O)CC(O)c4ccccc4)[C@H](C)O)nc(C)c3c(=O)[nH]2)cc1OC (some centres undefined) |
| – | 7.9 | 13 | Drug metabolism [3]: Metabolite_Detected | COCc1nc(-c2c(C)nn(C)c2-c2ccc(C(F)(F)F)cc2)n2c1c(=O)[nH]c(C)[n+]2[O-] |
| – | 1.1 | 1.9 | Drug metabolism [11]: Metabolite_Detected | COc1ccc(-c2[nH]nc(C)c2-c2nc(C)c3c(=O)[nH]c(C)nn23)cn1 |
| Stable | 1 | – | Drug metabolism [3]: Metabolite_Detected | Cc1nn2c(-c3c(CO)nn(C)c3-c3ccc(C(F)(F)F)cc3)nc(CO)c2c(=O)[nH]1 |
| Stable | 1.7 | – | Drug metabolism [8]: Metabolite_Detected | Cc1nn2c(-c3c(CO)nn(C)c3-c3ccc(C(F)(F)F)c(C)c3)nc(CO)c2c(=O)[nH]1 |

| Stability [1] | Papp at 1.5 h [2] [×10⁻⁶ cm/s] | hepatocyte CLint at 1 µM [4] [µL/min/1e6 cells] | other results | SMILES |
| --- | --- | --- | --- | --- |
| – | 6.3 | 5.5 | Drug metabolism [12]: Metabolite_Detected | Cc1nn2c(-c3c(CO)nn(C)c3-c3ccc(C(F)(F)F)cc3)nc(C(F)F)c2c(=O)[nH]1 |
| – | 10 | 6.4 | Drug metabolism [12]: Metabolite_Detected | Cc1nn2c(-c3c(C)n[nH]c3-c3ccc(C(F)(F)F)cc3)nc(C(F)F)c2c(=O)[nH]1 |
| Stable | 1.7 | – | Drug metabolism [7]: Metabolite_Detected | Cc1nn2c(-c3c(C)nn(C)c3-c3ccc(C(F)(F)F)cn3)nc(CO)c2c(=O)[nH]1 |
| Stable | 0.55 | – | Drug metabolism [8]: Metabolite_Detected | Cc1nn2c(-c3c(CO)nn(C)c3-c3ccc(C(F)(F)F)c(CO)c3)nc(C)c2c(=O)[nH]1 |
| Stable | < 0.5 | – | IC50 [6]: > 2000 nM; Drug metabolism [11]: Metabolite_Detected | Cc1nn2c(-c3c(C)n[nH]c3-c3ccc(O)nc3)nc(C)c2c(=O)[nH]1 |
| Stable | 0.76 | – | Drug metabolism [11]: Metabolite_Detected | COc1ccc(-c2c(-c3nc(CO)c4c(=O)[nH]c(C)nn34)c(C)nn2C)cn1 |
| – | 1.1 | 12 | Drug metabolism [10]: Metabolite_Detected | COc1ccc(Cc2nn3c([C@@H](CCC(O)c4ccccc4)[C@@H](C)O)nc(C)c3c(=O)[nH]2)cc1O (some centres undefined) |
| – | 11 | 25 | Drug metabolism [10]: Metabolite_Detected | COc1ccc(Cc2nn3c([C@@H](CCC(=O)c4ccccc4)[C@@H](C)O)nc(C)c3c(=O)[nH]2)cc1OC |
| – | 19 | 11 | Drug metabolism [9]: Metabolite_Detected | Cc1nn2c(-c3c(CO)nn(C)c3-c3ccc(Cl)cc3)nc(C)c2c(=O)[nH]1 |
| Stable | < 0.5 | – | Drug metabolism [7]: Metabolite_Detected | Cc1nn2c(-c3c(CO)nn(C)c3-c3ccc(C(F)(F)F)cn3)nc(C)c2c(=O)[nH]1 |
| Stable | 53 | – | Drug metabolism [8]: Metabolite_Detected | Cc1nn2c(-c3c(C(=O)O)nn(C)c3-c3ccc(C(F)(F)F)c(C)c3)nc(C)c2c(=O)[nH]1 |
| Stable | < 0.5 | – | Drug metabolism [11]: Metabolite_Detected | COc1ccc(-c2[nH]nc(C)c2-c2nc(CO)c3c(=O)[nH]c(C)nn23)cn1 |
| – | 2 | 14 | Drug metabolism [10]: Metabolite_Detected | COc1ccc(Cc2nn3c([C@@H](CCC(O)c4ccccc4)[C@@H](C)O)nc(C)c3c(=O)[nH]2)cc1OC (single isomer, unassigned; diastereomer 1) |
| – | – | – | CLint [4]: 14 µL/min/1e6 cells; Papp [13]: 2.2 ×10⁻⁶ cm/s | COc1ccc(Cc2nn3c([C@@H](CCC(O)c4ccccc4)[C@H](C)O)nc(C)c3c(=O)[nH]2)cc1OC (single isomer, unassigned; diastereomer 2) |
| – | – | – | CLint [4]: 5.8 µL/min/1e6 cells; IC50 [6]: > 2000 nM | Cc1nc(-c2cnn3c2CN(CC2CCCC2O)CC3)c2c(=O)[nH]cnn12 (single isomer, unassigned; diastereomer 2) |
| – | 2.8 | 11 | Drug metabolism [5]: Metabolite_Detected | COc1ccc(Cc2nn3c([C@@H](CCC(O)c4ccccc4)[C@H](C)O)nc(C)c3c(=O)[nH]2)cc1OC (stereo in doubt) |
| – | – | – | CLint [4]: 17 µL/min/1e6 cells; Papp [13]: 2.2 ×10⁻⁶ cm/s | COc1ccc(Cc2nn3c([C@@H](CCC(O)c4ccccc4)[C@@H](C)O)nc(C)c3c(=O)[nH]2)cc1OC (stereo in doubt) |
